Measured values taken from ChEMBL document CHEMBL3758071, “Phomanolides A and B from the Fungus Phoma sp.: Meroterpenoids Derived from a Putative Tropolonic Sesquiterpene via Hetero-Diels-Alder Reactions” (J Nat Prod, 2015).
Calls of active or inactive are those of the source. The calls are words filed in the database; no cut-off is given here.

Tests used:
Assay type in all cases: functional, cell-based
SH-SY5Y [1] = assay: Antiproliferative activity against human SH-SY5Y cells at 20 ug/ml after 48 hrs by MTT assay
U-251 [2] = assay: Antiproliferative activity against human U251 cells at 20 ug/ml after 48 hrs by MTT assay
HCT-116 = assay: Antiproliferative activity against human HCT116 cells at 20 ug/ml after 48 hrs by MTT assay
HeLa [3] = assay: Antiproliferative activity against human HeLa cells at 20 ug/ml after 48 hrs by MTT assay
H4 = assay: Antiproliferative activity against human H4 cells at 20 ug/ml after 48 hrs by MTT assay
A549 [4] = assay: Antiproliferative activity against human A549 cells at 20 ug/ml after 48 hrs by MTT assay
T-24 = assay: Antiproliferative activity against human T24 cells at 20 ug/ml after 48 hrs by MTT assay
U-251 [5] = assay: Antiproliferative activity against human U251 cells after 48 hrs by MTT assay; conditions: U-251, 48 h
Procedure, shortened: (§1)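 H4 and U251 glioma cells were maintained in MEM-EBSS with 10% FBS at 37 °C and 5% CO2. Cells were plated at 10^4 per well and attached overnight. They were treated 4 h with serially diluted compound (DMSO stock 10 mg/mL; vehicle 0.2% DMSO), then given fresh DMEM for 48 h. MTT (0.5 mg/mL) was added for 3 h, DMSO used to solubilise, and A540 read. IC50 reported.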

HeLa [6] = assay: Antiproliferative activity against human HeLa cells after 48 hrs by MTT assay
Procedure, shortened: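 HeLa cells were grown in RPMI 1640 with 10% FBS at 37 °C and 5% CO2 and seeded at 10^4 per well overnight. Serial dilutions (DMSO stock 10 mg/mL; vehicle 0.2% DMSO) were applied for 4 h at 37 °C, then the medium was replaced with fresh DMEM for 48 h. MTT (0.5 mg/mL) was added for 3 h in the dark, formazan dissolved in DMSO, and absorbance read at 540 nm. IC50 reported.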

SH-SY5Y [7] = assay: Antiproliferative activity against human SH-SY5Y cells after 48 hrs by MTT assay
Procedure, shortened: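 SH-SY5Y cells were grown in DMEM with 10% FBS at 37 °C and 5% CO2, seeded at 10^4 cells/well and left to attach overnight. Cells were exposed to serial dilutions from a 10 mg/mL DMSO stock (vehicle 0.2% DMSO) for 4 h at 37 °C, then grown 48 h in fresh DMEM. MTT (0.5 mg/mL) was added for 3 h in the dark, formazan dissolved in DMSO, and absorbance read at 540 nm.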

A549 [8] = assay: Antiproliferative activity against human A549 cells after 48 hrs by MTT assay; conditions: A549, 48 h
Procedure, shortened: (§2)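 A549, T24 and HCT116 cells were grown in McCoy's 5A with 10% FBS at 37 °C and 5% CO2. Cells were seeded at 10^4 per well and attached overnight. They were exposed for 4 h to serial dilutions (DMSO stock 10 mg/mL; vehicle 0.2% DMSO), then grown 48 h in fresh DMEM. MTT (0.5 mg/mL) was added for 3 h, formazan dissolved in DMSO, and A540 read. IC50 reported.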

[9] = Antiproliferative activity against human H4 cells after 48 hrs by MTT assay; conditions: H4, 48 h; procedure, shortened: as §1
[10] = Antiproliferative activity against human HCT116 cells after 48 hrs by MTT assay; conditions: HCT-116, 48 h; procedure, shortened: as §2
[11] = Antiproliferative activity against human T24 cells after 48 hrs by MTT assay; conditions: T-24, 48 h; procedure, shortened: as §2

**Q.** With `C/C1=C/CC(C)(C)/C=C/C[C@]2(C)OC3=CC(=O)O[C@]4(C)CC(=O)O[C@]34C[C@H]2C[C@@H]1O` as the compound, how does the Activity (SH-SY5Y [1]) read?
**A.** inactive

**Q.** What about the Activity (U-251 [2]) of the same compound?
**A.** inactive

**Q.** And the Activity (HCT-116)?
**A.** inactive

**Q.** What about the Activity (HeLa [3]) of the same compound?
**A.** inactive

**Q.** And the Activity (H4)?
**A.** inactive

**Q.** And the Activity (A549 [4])?
**A.** inactive

**Q.** What about the Activity (T-24) of the same compound?
**A.** inactive

**Q.** Which results are given for `Cc1cc(=O)c(O)cc2c1C[C@H]1CC(C)(C)/C=C/C[C@]3(C)Oc4cc(O)c(=O)cc(C)c4C[C@H]3C[C@H](O)[C@@]1(C)O2`?
**A.** IC50 (U-251 [5]): 100 nM; IC50 (HeLa [6]): 8.2 nM; IC50 (SH-SY5Y [7]): 80 nM; IC50 (A549 [8]): 30.6 nM; IC50 [9]: 130 nM; IC50 [10]: 31.2 nM; IC50 [11]: 12.5 nM

**Q.** For `C/C1=C/CC(C)(C)[C@@H]2O[C@H]2C[C@@]2(C)O[C@@H]2C[C@@H]1O`, which Activity (SH-SY5Y [1]) is on record?
**A.** inactive

**Q.** What about the Activity (U-251 [2]) of the same compound?
**A.** inactive

**Q.** What about the Activity (HCT-116) of the same compound?
**A.** inactive

**Q.** And the Activity (HeLa [3])?
**A.** inactive

**Q.** What about the Activity (H4) of the same compound?
**A.** inactive

**Q.** What about the Activity (A549 [4]) of the same compound?
**A.** inactive

**Q.** And the Activity (T-24)?
**A.** inactive

**Q.** Which results are given for `Cn1nnc2c(C(N)=O)ncn2c1=O` [TEMOZOLOMIDE]?
**A.** IC50 (U-251 [5]): > 100000 nM; IC50 (SH-SY5Y [7]): > 100000 nM; IC50 [9]: > 100000 nM

**Q.** Which IC50 (HeLa [6]) does the source give for `CC1=CC(=O)O[C@@]12C[C@H]1C[C@H](O)[C@@]3(C)Oc4cc(O)cc(C)c4C[C@H]3CC(C)(C)/C=C/C[C@]1(C)O/C2=C\C(=O)O` here?
**A.** 14300 nM

**Q.** What about the IC50 (SH-SY5Y [7]) of the same compound?
**A.** 81100 nM
